MLL AF4-AF9 inh: MLL-AF4/AF9 protein interaction inhibition | inhibition, % at 10 µM | P42568 | AID 651704 | AlphaScreen, biotin-AF4 peptide binding to FLAG-AF9 | 350,000 compounds, 0.47% hits;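 active = every replicate reaching a set inhibition limit, whatever the replicate mean, cut at about 25% in these data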;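 note: 0% = plate neutral control median and 100% = total signal loss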
Target sequence (P42568 whole entry, looked up): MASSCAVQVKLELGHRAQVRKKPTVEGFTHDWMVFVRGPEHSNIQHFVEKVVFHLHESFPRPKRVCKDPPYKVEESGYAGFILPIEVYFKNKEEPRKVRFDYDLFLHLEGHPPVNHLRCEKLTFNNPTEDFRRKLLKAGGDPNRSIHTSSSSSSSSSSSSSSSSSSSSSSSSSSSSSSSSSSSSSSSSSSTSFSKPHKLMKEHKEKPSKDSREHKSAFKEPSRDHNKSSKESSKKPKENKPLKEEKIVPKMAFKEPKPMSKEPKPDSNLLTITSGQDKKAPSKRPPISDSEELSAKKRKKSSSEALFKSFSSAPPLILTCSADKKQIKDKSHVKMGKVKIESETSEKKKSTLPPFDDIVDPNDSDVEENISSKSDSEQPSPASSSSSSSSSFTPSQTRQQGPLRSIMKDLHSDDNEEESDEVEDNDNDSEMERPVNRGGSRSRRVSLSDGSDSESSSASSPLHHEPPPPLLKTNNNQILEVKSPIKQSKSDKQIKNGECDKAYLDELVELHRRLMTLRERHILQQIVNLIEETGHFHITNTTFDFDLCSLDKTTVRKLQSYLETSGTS
ERAP1 HTS inh: inhibitors of human ERAP1 aminopeptidase; Q9NZ08; recombinant ERAP1, Leu-AMC fluorescence, 60 min; inhibition, % at 10.7 µM; 340,000 compounds, 0.15% hits; AID 652197;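 active = mean replicate inhibition of at least 30%, or all replicates individually reaching that 30% level; inactive = mean below 30% and not every replicate reaching it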;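 note: 0% = neutral control wells and 100% = L-leucinethiol positive control wells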
RAD52 inh: RAD52 (human) annealing inhibition; 360,000 compounds, 0.46% hits; inhibition, % at 18.7 µM; recombinant RAD52 DNA annealing, FRET fluorescence; P43351;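 active = every replicate showing at least 50% inhibition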
GSIS activator: GLuc luminescence reporter in INS-1E cells, primary screen for activators of glucose-dependent secretion of insulin. INS-1E GLuc reporter insulin secretion, 2-3 h. activation, % at 16.6 µM. 370,000 compounds, 0.61% hits. AID 743287;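 active = lowest replicate activation of at least 40%, so every replicate reaches that level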;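 note: 0% = median of neutral control wells and 100% = median of IBMX positive control wells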
S100A4 MyoIIA: blocks human S100A4 binding to myosin IIA peptide; S100A4/TAMRA-MyoIIA peptide fluorescence polarization; AID 652163; inhibition, % at 10.7 µM; 360,000 compounds, 0.14% hits;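 active = mean inhibition of at least 70% across replicates, with every replicate also reaching that level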
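Material: S100A4 monomer (human). Medium: Calcium-containing HEPES buffer, pH 7.2. Probe or stimulus: labelled myosin peptide probe, 5 nM. Compound dosing: one concentration per compound. Timing: polarization read 5 min after assay mix addition, stable 5–60 min. Benchmarks: DMSO as neutral control, TFP as positive control.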
AlphaScreen intf: AlphaScreen signal interference counter-screen hit. shares compounds with MLL AF4-AF9 inh. signal luminescence. AC50, µM (series often up to 12 µM), for inactives: at the top dose activity change, negative = inhibition. 530 compounds, 45% hits; cut-off not given, nearly all actives have AC50 up to about 14 µM
Starred values were filed as active, the others as inactive; ? = inconclusive; · = not tested or not shown. Most compounds without a hit are left out; they make up all but 1.5% or so of the library.

SMILES	MLL AF4-AF9 inh	ERAP1 HTS inh	RAD52 inh	GSIS activator	S100A4 MyoIIA	AlphaScreen intf
CS(=O)(=O)N1CCCCN2[C@H](C1)[C@H](c1ccc(C#Cc3ccccn3)cc1)[C@@H]2CO	32*	-2	-50	-5	-5	-16%
NCCCC[C@@H]1NC(=O)c2cc([N+](=O)[O-])cc(F)c2NCCCC[C@@H](C(N)=O)NC(=O)CNC1=O	42*	10	-198	8	-11	-26%
C[C@H](O)C#Cc1ccc2c(c1)O[C@@H](CN(C)C(=O)c1ccccc1)[C@H](C)CN([C@@H](C)CO)S2(=O)=O	-2	-1	-3	15	1	·
Cc1cc(N=Nc2ccc(Cl)cc2)cc(CN2CCOCC2)c1O	30*	1	-7	·	-8	-34%
CC1(C)CNc2cc(N)ccc2S1	63*	-4	-1	-8	-16	2.3µM*
CCN1[C@@H]2c3ccc(-c4ccccc4OC)c(=O)n3C[C@@H]2[C@@H](CO)[C@@H]1C(=O)NCCCN(C)C	0	-5	1	8	-7	·
C[C@@H]1NC(=O)N[C@@H]1CCCCCC(=O)O	90*	0	-10	·	-3	1.1µM*
CC1Cc2ccccc2N1C(=O)c1ccc(N2CCCC2)c([N+](=O)[O-])c1 (stereo not given)	23	-1	1	15	0	-21%
COc1ccc(-n2cc(CNCCc3cnc[nH]3)c(-c3cccc(F)c3)n2)cc1	30*	9	-27	-10	1	-19%
O=C(NCCCN1CCOCC1)/C(=C/c1ccc(-c2cccc([N+](=O)[O-])c2)o1)NC(=O)c1ccccc1	13	5	-27	-3	-3	·
O=C1Nc2ccccc2-n2nnnc2C1N1CCN(c2ccc(C(F)(F)F)cn2)CC1 (stereo not given)	-2	·	-6	-19	12	·
COCC(=O)N1[C@@H]2Cn3c(ccc(/C=C/c4ccccc4)c3=O)[C@H]1[C@@H](C(=O)N1CCCCC1)[C@@H]2CO	2	-1	4	4	?	·
C[C@@H]1CCCCO[C@@H](CN(C)CC2CC2)[C@H](C)CN([C@H](C)CO)C(=O)c2cc(NC(=O)Nc3ccc4c(c3)OCO4)ccc2O1	?	0	33	-1	6	·
O=S(=O)(Cc1ccccc1)N1[C@@H]2CNC[C@H]1C2c1ccc(/C=C/c2ccccc2)cc1 (stereo not given in full)	·	·	·	-26	·	·
COc1cccc(-c2ccc3c(c2)[C@@H]2[C@@H](CCN2C(=O)NC2CCCC2)[C@@H](CO)N3C)c1	5	1	-4	-1	4	·
C[C@H](CO)N1C[C@H](C)[C@H](CN(C)Cc2ccc(Oc3ccccc3)cc2)Oc2ccc(NC(=O)c3ccncc3)cc2CC1=O	3	-1	-11	-14	-18	·
CC[C@H](C)[C@@H]1NC(=O)c2cc([N+](=O)[O-])cc(F)c2NCCCC[C@@H](C(N)=O)NC(=O)[C@H](CCCCN)NC1=O	?	21	65*	·	-6	-18%
COc1ccc(C(CCNCc2ccc(N(C)C)cc2)c2ccccc2OC)cc1 (stereo not given)	51*	1	-28	-5	-15	4.7µM*
C[C@@H]1CN([C@H](C)CO)C(=O)c2cc(NS(C)(=O)=O)ccc2O[C@@H]1CN(C)S(=O)(=O)c1ccccc1	·	·	·	20	·	·
O=C(COc1cc(F)ccc1[N+](=O)[O-])Nc1ccc(N2CCCCC2)cc1	?	4	5	-4	3	-35%
COc1ccc(N/C(N)=N/c2nc(C)cc(C)n2)c(OC)c1	1	-2	9	-4	4	·
Cc1ccnc(NC(c2cccnc2)c2ccc3cccnc3c2O)c1 (stereo not given)	82*	2	1	1	3	1.5µM*
O=C(NCC[C@H]1CC[C@@H](NS(=O)(=O)c2ccc(F)cc2)[C@@H](CO)O1)Nc1ccc(Cl)cc1	7	3	-18	-27	-6	·
N=C1C=CC(=C(c2ccc(N)cc2)c2ccc(N)cc2)C=C1	45*	1	3	·	5	11µM*
Cn1c(-c2ccccc2)cc(=O)c2ccccc21	·	·	·	26	·	·
COc1ccc(NS(=O)(=O)c2cc(C(=O)N3CCCCCC3)ccc2C)cc1	0	-5	-8	-37	-1	·
CCN(CC)c1ccc(CN2CCC(C(=O)NCc3ccc(C)cc3)CC2)cc1	?	0	17	-6	1	-35%
N#C/C(C(N)=O)=c1/ccc2c(c1)N1C3=C(CCCC3)CC3CCCCC31N=2 (stereo not given)	85*	·	·	·	-7	2.7µM*
COc1ccc(CN2CCC(N(CCc3ccccc3)Cc3ccccc3)CC2)c(OC)c1	30*	-1	46	122	5	-21%
C[C@H](CO)N1C[C@H](C)[C@@H](CN(C)CC2CCCCC2)Oc2c(NC(=O)CCCCCC(=O)Nc3ccccc3N)cccc2C1=O	-8	-1	2	-10	1	·
